The target in data set [1] is T1, Glucagon-like peptide 1 receptor (Homo sapiens, UniProt P43220). Put plainly: Positive allosteric modulation of human recombinant GLP1 receptor expressed in 9-3-H cells by calcium mobilization assay. In kind it is functional, cell-based. For orientation: Calcium assays in cells follow changes in intracellular calcium, usually with a dye or a luminescent sensor.
Data set [2] has as its target T1, Glucagon-like peptide 1 receptor. Kind of data set: Positive allosteric modulation of human recombinant GLP1 receptor expressed in 9-3-H cells by calcium mobilization assay relative to control. The format is functional, cell-based.
Another data set concerns the target T2, Cytochrome P450 1A2 (Homo sapiens, UniProt P05177).
T2 sequence (P05177 whole entry): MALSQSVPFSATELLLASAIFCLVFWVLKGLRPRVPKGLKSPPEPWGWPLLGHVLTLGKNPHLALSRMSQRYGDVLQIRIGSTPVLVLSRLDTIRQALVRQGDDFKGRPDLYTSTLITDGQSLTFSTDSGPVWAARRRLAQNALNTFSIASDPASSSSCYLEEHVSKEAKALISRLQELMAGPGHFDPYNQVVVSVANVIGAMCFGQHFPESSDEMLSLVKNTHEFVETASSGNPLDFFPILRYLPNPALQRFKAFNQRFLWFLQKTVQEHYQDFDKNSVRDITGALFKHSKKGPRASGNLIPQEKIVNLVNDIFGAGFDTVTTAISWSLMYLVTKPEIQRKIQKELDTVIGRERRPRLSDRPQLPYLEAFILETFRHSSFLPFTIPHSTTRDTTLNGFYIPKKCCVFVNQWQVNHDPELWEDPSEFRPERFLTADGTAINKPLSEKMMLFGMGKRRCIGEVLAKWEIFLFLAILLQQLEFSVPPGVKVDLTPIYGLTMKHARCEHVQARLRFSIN
Kind of data set: Inhibition of CYP1A2 (unknown origin). The format is ADME. In outline: (§1)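 An in vitro cassette P450 inhibition assay was run in microsomes, with 1A2, 2C9, 2D6 and 3A4 tested together. IC50 values are reported in μM.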

Another data set concerns the target Cytochrome P450 2C9 (Homo sapiens, UniProt P11712). Put plainly: Inhibition of CYP2C9 (unknown origin). In kind it is ADME. Put shortly: as §1
A further data set concerns the target Cytochrome P450 2D6 (Homo sapiens, UniProt P10635). Kind of data set: Inhibition of CYP2D6 (unknown origin). The format is ADME. In outline: as §1
The next data set has as its target Cytochrome P450 3A4 (Homo sapiens, UniProt P08684). Kind of data set: Inhibition of CYP3A4 (unknown origin).
For data set [3], the system named is Plasma. Put plainly: Fraction unbound in human plasma. In kind it is ADME, cell-free.
For data set [4], the system named is Plasma. Put plainly: Fraction unbound in rat plasma. In kind it is ADME, cell-free.
Data set [5] addresses T1, Glucagon-like peptide 1 receptor. Put plainly: Positive allosteric modulation of human recombinant GLP1 receptor expressed in 9-3-H cells by calcium mobilization assay in presence of EC20 of GLP1. In kind it is functional, cell-based.
For data set [6] the target is unchanged. Kind of data set: Positive allosteric modulation of human recombinant GLP1 receptor expressed in 9-3-H cells by calcium mobilization assay in presence of EC20 of GLP1 relative to control. The format is functional, cell-based.
Data set [7] shares this target. Kind of data set: Positive allosteric modulation of human recombinant GLP1 receptor expressed in 9-3-H cells by calcium mobilization assay in presence of EC20 of exenatide. In kind it is functional, cell-based.
The target is the same in data set [8]. Kind of data set: Positive allosteric modulation of human recombinant GLP1 receptor expressed in 9-3-H cells by calcium mobilization assay in presence of EC20 of exenatide relative to control. In kind it is functional, cell-based.
Data set [9] has the same target. Put plainly: Positive allosteric modulation of human recombinant GLP1 receptor expressed in 9-3-H cells by calcium mobilization assay in presence of EC20 of liragulitide. In kind it is functional, cell-based.
For data set [10] the target is unchanged. Kind of data set: Positive allosteric modulation of human recombinant GLP1 receptor expressed in 9-3-H cells by calcium mobilization assay in presence of EC20 of liragulitide relative to control. In kind it is functional, cell-based.
Data set [11] has the same target. Kind of data set: Positive allosteric modulation of human recombinant GLP1 receptor expressed in 9-3-H cells assessed as fold change at 30 uM by calcium mobilization assay […] relative to control. The format is functional, cell-based.
A short description of data set [12]: Intrinsic clearance in human liver microsomes. The format is ADME. The note with it: read-out: CLH. Put shortly: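 Human liver microsome clearance was scaled to predicted hepatic clearance by the well-stirred model. The model used 20 g liver per kg body weight and 21 mL/kg hepatic blood flow.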
(In general: Liver microsomes are a subcellular fraction often used to study metabolism.)

Data set [13] in a line: Intrinsic clearance in rat liver microsomes. In kind it is ADME. Particulars: read-out: CLH.
Another data set deals with Brain. Kind of data set: Fraction unbound in rat brain homogenate. The format is ADME, tissue-based.
A further data set relates to Nucleic Acid. Put plainly: Ratio of drug level in brain to plasma at 10 mg/kg, ip. The note with it: rat. More on the design: dose 10 mg/kg, route intraperitoneal. The format is ADME, organism-based. In outline: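 Rats were dosed IP at 10 mg/kg. Plasma and brain levels were measured at 0.5 h, and the brain:plasma ratio was given as Kp and as Kp,uu, using unbound fractions.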

A short description of data set [14]: Half life in rat at 1 mg/kg, iv and […], po. In kind it is ADME, organism-based. More on the design: dose 1 mg/kg, route oral. The note with it: in vivo. In outline:
(§2)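 Male Sprague–Dawley rats were dosed IV at 1 mg/kg and PO at […]. Plasma pharmacokinetic parameters were derived from these doses.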

Another data set concerns Rattus norvegicus. Kind of data set: Volume of distribution at steady state in rat at 1 mg/kg, iv and […], po. In kind it is ADME, organism-based. More on the design: dose 1 mg/kg, route oral. The note with it: in vivo. In outline:
as §2

Data set [15] addresses Melanocortin receptor 4 (Homo sapiens) (UniProt P32245). Kind of data set: Activity at melanocortin 4 receptor (unknown origin).
For data set [16], the target named is Glucagon receptor (Homo sapiens) (UniProt P47871). Kind of data set: Activity at glucagon receptor (unknown origin).

Activity calls are given as the source filed them. Some results are limits rather than exact numbers.

T1 sequence (P43220 whole entry): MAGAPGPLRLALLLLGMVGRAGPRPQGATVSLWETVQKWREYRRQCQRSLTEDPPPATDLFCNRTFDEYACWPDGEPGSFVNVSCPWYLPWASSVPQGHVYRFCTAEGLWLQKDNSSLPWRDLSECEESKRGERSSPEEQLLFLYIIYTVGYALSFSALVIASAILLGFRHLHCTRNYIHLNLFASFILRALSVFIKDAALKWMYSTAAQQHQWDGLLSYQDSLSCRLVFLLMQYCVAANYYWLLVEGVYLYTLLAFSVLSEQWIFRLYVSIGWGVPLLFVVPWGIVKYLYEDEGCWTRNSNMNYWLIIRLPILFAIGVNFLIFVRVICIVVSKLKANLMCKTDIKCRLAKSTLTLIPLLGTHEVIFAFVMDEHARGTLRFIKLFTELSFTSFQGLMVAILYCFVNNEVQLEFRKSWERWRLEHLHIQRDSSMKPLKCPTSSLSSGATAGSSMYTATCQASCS
Sequence of Cytochrome P450 2C9 (P11712 whole entry): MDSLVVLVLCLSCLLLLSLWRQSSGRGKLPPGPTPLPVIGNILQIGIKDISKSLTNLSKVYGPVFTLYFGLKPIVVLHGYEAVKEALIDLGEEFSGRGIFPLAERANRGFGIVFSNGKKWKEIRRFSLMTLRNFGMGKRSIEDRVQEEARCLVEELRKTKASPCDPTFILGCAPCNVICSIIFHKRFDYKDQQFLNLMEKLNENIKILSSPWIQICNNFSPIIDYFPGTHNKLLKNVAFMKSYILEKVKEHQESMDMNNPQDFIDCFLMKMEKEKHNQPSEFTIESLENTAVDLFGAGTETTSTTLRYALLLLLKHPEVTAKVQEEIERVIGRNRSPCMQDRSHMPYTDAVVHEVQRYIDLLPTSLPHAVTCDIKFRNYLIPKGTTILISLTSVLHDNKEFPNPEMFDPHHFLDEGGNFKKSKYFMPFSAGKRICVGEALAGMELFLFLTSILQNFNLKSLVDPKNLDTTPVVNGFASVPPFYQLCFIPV
Sequence of Melanocortin receptor 4 (Homo sapiens) (P32245 whole entry): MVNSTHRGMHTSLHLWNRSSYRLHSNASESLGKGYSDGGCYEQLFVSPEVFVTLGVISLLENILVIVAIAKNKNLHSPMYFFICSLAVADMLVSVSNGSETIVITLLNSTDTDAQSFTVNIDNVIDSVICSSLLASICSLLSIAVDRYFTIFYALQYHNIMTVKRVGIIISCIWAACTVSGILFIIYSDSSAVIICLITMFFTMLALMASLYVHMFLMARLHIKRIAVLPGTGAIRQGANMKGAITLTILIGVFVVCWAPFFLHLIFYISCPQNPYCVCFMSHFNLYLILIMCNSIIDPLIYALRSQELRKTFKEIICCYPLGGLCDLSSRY
Sequence of Glucagon receptor (Homo sapiens) (P47871 whole entry, looked up): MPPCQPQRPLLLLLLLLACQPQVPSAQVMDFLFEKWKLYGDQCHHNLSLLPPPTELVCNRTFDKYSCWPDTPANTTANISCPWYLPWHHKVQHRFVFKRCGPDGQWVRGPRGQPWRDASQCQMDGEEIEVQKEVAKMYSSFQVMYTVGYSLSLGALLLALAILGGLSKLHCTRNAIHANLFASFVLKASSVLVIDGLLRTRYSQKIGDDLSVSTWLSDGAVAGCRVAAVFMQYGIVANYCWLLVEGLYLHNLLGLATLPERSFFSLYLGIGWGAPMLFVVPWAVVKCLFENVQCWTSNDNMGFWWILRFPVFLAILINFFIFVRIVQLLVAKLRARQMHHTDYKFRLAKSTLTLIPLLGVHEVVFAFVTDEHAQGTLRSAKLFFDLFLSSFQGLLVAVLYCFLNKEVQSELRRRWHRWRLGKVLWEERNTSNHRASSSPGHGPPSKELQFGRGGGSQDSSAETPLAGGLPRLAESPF
Sequence of Cytochrome P450 2D6 (P10635 whole entry): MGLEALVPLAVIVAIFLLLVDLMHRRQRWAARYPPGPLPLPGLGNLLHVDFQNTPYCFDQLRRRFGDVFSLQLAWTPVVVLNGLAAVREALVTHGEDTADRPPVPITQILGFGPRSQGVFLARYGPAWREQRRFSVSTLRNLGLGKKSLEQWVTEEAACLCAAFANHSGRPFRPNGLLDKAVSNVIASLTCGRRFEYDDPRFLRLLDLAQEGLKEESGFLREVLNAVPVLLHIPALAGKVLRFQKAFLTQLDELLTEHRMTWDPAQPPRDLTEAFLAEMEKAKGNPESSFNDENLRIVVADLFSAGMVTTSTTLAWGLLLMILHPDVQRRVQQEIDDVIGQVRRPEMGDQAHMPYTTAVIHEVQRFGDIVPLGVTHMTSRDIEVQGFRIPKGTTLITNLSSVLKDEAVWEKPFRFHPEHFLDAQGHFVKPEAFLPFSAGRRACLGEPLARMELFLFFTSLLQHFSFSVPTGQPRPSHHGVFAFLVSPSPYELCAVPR
Sequence of Cytochrome P450 3A4 (P08684 whole entry): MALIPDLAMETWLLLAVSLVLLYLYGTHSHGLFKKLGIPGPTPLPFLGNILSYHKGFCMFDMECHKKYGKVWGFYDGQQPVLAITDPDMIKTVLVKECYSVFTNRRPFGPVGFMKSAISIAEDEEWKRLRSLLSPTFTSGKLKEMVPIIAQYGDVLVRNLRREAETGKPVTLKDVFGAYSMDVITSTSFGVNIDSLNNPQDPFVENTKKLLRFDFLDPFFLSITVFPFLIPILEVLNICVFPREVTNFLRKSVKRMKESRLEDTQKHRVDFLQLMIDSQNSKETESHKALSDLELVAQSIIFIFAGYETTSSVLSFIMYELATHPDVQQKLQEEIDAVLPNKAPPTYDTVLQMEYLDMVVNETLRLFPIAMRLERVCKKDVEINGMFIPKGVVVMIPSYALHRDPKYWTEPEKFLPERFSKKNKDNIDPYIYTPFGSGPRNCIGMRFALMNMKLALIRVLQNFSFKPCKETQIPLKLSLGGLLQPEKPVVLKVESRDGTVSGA

For `CCN1CCC[C@H]1CNC(=O)c1cn(C2CCCC2)c(=O)c2c1c1ccccc1n2C`, the EC50 was 2.4 µM in data set [1] (read-out: EC50) and 2.04 µM in data set [1] (read-out: pEC50 (converted)). The maximum response (Emax) in data set [2] was 53.4%. The concentration for half-maximal inhibition (IC50) against Cytochrome P450 1A2 is over 20 µM; on Cytochrome P450 2C9, over 20 µM; against Cytochrome P450 2D6 it was over 20 µM; on Cytochrome P450 3A4 it was 3.2 µM. Also, the Fu in the data set on Plasma [3] and in the data set with Plasma [4] was over 10% throughout.

Consider `COc1ccccc1CN1CCC[C@H]1CNC(=O)c1cn(C2CCCC2)c(=O)c2c1c1ccccc1n2C`, for which the EC50 in [1] (read-out: EC50) was 12.1 µM. The maximum response (Emax) in data set [2] is 68.3%.

Turning to `CC(C)N1CCC[C@H]1CNC(=O)c1cn(C2CCCC2)c(=O)c2c1c1ccccc1n2C`, the EC50 is 1.3 µM in data set [1] (read-out: EC50), 1800 nM in [5], 8.4 µM in [7] and 30 µM in data set [9]. Moreover, the maximal effect (Emax) was 59.2% in [2]; 59.2% in data set [6]; 71.5% in [8]; 59.2% in data set [10]; 20% in [11]. Also, the IC50 at Cytochrome P450 1A2 and on Cytochrome P450 2C9 was over 30 µM throughout. For the same compound, the Fu amounted to 0.146 with Plasma [3], 0.158 in the data set on Plasma [4] and 0.015 in the data set on Brain. The CLint scaled worked out at 69.9 mL/min/kg in data set [12] and 19.9 mL/min/kg in data set [13]. Moreover, the “K(p,uu,brain)” value in the data set with Nucleic Acid was 0.27. Also, the partition ratio (Kp) in the data set on Nucleic Acid is 2.7. The compound further displayed a half-life in data set [14] of 58 min. In addition, in the data set on Rattus norvegicus, the Vdss amounted to 4 L/kg.

With `CCN1CCCC1CNC(=O)c1cn(C2CCCC2)c(=O)c2c1c1ccccc1n2C` (racemic), the EC50 in data set [1] (read-out: EC50) worked out at 4.1 µM. In addition, the Emax in [2] is 58.9%. The result in data set [15] and in data set [16] was inactive.

As for `CCCCCCN1CCC[C@H]1CNC(=O)c1cn(C2CCCC2)c(=O)c2c1c1ccccc1n2C`, the EC50 in data set [1] (read-out: EC50) is 10.3 µM. Also, the Emax in [2] came to 55.7%.

As to `CCCN1CCC[C@H]1CNC(=O)c1cn(C2CCCC2)c(=O)c2c1c1ccccc1n2C`, the EC50 in [1] (read-out: EC50) was 6.5 µM. In addition, in data set [2], the maximal response (Emax) is 48.4%.

For the compound `Cn1c2ccccc2c2c(C(=O)NC[C@@H]3CCCN3CCc3ccccc3)cn(C3CCCC3)c(=O)c21`, the EC50 was 14.1 µM in data set [1] (read-out: EC50) and 18.2 µM in data set [1] (read-out: pEC50 (converted)). In data set [2], the maximal response (Emax) turned out to be 68.5%.

What is called Emax is the greatest response seen or fitted, relative to the assay's reference. As a reminder, the IC50 is the concentration that gives 50% inhibition. Broadly, the Kp is the ratio of the level in a tissue or fluid to that in plasma or blood. As a reminder, the half-life is the time needed for the level to fall by half in the phase considered. A high value points to slow loss.

Source of the values: ChEMBL document CHEMBL3351313, “Discovery of (S)-2-cyclopentyl-N-((1-isopropylpyrrolidin2-yl)-9-methyl-1-oxo-2,9-dihydro-1H-pyrrido[3,4-b]indole-4-carboxamide (VU0453379): a novel, CNS penetrant glucagon-like peptide 1 receptor (GLP-1R) positive allosteric modulator (PAM)” (J Med Chem, 2014).
